# Source: ChEMBL document CHEMBL4513216, “Probing the Open Global Health Chemical Diversity Library for Multistage-Active Starting Points for Next-Generation Antimalarials” (ACS Infect Dis, 2020)
# Assay: Toxicity liver stage against HepG2, at 10uM
# Format: cell-based
# Set-up: test concentration 10 uM, cell line HepG2-A16-CD81EGFP
# Conditions: human, HepG2-A16-CD81EGFP cells; read-out: INHIBITION
# How it was run: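 Uninfected HepG2-A16-CD81EGFP cells, 3 × 10^3 per well, 1536-well, plated on prespotted compound at 10 μM final, parasite-free screening media added to match infected plates; puromycin 10 μM positive, DMSO 0.5% negative; run in parallel with 48 h PbLuc assay at 37 °C, 5% CO2; viability by CellTiter-Glo luminescence, normalized to controls.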
row,Compound,cytotoxicity at 10 µM [%]
1,Cc1nn(CC(O)CN2CCc3ccccc3C2)c(=O)c(C#N)c1C (centres undefined),8.27
2,O[C@@H]1C[C@@H](c2nc(-c3ccccc3)no2)N(CC2CCCCC2)C1,-2.74
3,CS(=O)(=O)N1CCCC12CCCN(C(=O)c1ccc3c(c1)OCO3)C2 (centres undefined),-144
4,CC(C)NC(=O)[C@]12COC[C@H]1CN(Cc1cnn(C)c1)C2,3.63
5,O=c1[nH]c2nc(N3CCSCC3)ncc2c(=O)n1-c1ccc(F)cc1,9.82
6,O=c1cc2c(nn1CN1CCOCC1)CCC2,1.31
7,Cn1cnc2c1C(COCC1CC1)CN(Cc1ccsc1)C2 (centres undefined),-5.07
8,Cc1ccc(NC(=O)c2cccc(OCc3nnnn3C)c2)nc1,4.4
9,CC1(C(N)=O)CN(CC2CCC2)CCO1 (centres undefined),2.04
10,CNC(=O)c1cc(C)nc(C2(C)CCCN2c2cc(C)ncn2)n1 (centres undefined),2.15
11,Cc1nccn1CCNC(=O)C1(C)CC(c2ccccc2)=NO1 (centres undefined),8.46
12,COc1ccccc1CNC(=O)c1ccccc1-n1cnc(CN)c1,-10.6
13,CC(O)c1cn(Cc2ccccc2)nn1 (centres undefined),7.62
14,CCc1cc2c(N3CCCC(c4ccn[nH]4)C3)ncnc2s1 (centres undefined),15.7
15,COc1ccc(C(CN2CCN(C)CC2)Nc2ncccn2)cc1 (centres undefined),5.54
16,COCCNc1nc(-c2ccc(S(=O)(=O)N3CCCCC3)cc2)cs1,-42
17,Cn1cc(CCC(=O)NCc2ccccc2OC(C)(C)C)cn1,6.67
18,COCCN1CC(=O)N(C(C)C)C(C)(C)C1,1.31
19,CC(NCc1cccn1C)c1noc(-c2ccc(Cl)cc2)n1 (centres undefined),5.07
20,Cc1cccn2cc(CN3CCC(N4CCN(C)C4=O)CC3)nc12,7.31
21,CCCc1c(C(=O)N2CCN(c3cnccn3)CC2)cnn1C,9.77
22,O=C(NCc1cc(F)ccc1F)Nc1ccn(CC(F)F)n1,-3.06

row,Compound,cytotoxicity at 10 µM [%]
1,CC(C)C(NCc1ccc(Cn2cncn2)cc1)c1ccccc1 (centres undefined),4.1
2,N#CCCN(CC1CCOC1)Cn1ccc(-c2ccsc2)n1 (centres undefined),-2.68
3,Cc1csc(C(C)(C)NCCNS(C)(=O)=O)n1,4.61
4,O=C(NCC1CCS(=O)(=O)C1)c1ccco1 (centres undefined),-7
5,COCCn1cc(NC(=O)N(CCC(N)=O)Cc2ccccc2)cn1,-4.72
6,CS(=O)(=O)NCCNC(=O)c1ccc(OCc2ccccc2)nc1,4.43
7,COc1ccc2cc(C(=O)NCCc3nc(C)no3)[nH]c2c1,9.63
8,Cc1cnn(CCC(=O)NS(=O)(=O)N2CCc3ccccc32)c1,4.72
9,CCc1nccn1C1CCCN(C(=O)CCc2nc(C(C)C)no2)C1 (centres undefined),5.93
10,O=C(Nc1nncs1)N1CCC(c2ccc(O)cc2)CC1,-7.55
11,OCCOc1ccc(NCc2cccc3cn[nH]c23)cn1,-4.13
12,Cc1ccc(S(=O)(=O)NCCNC(=O)c2ccoc2)cc1C,-3.26
13,CCC(O)CN1CCN(C(=O)c2cnn(-c3ccccc3F)c2)CC1 (centres undefined),-3.69
14,COc1ccc(C(=O)N(CCC#N)Cc2ccccn2)cc1,13.1
15,CCC(CC)c1cc(CNC(=O)N2CCCC(c3ncc[nH]3)C2)on1 (centres undefined),-2.02
16,CC(C)C(O)C(C)(C)CNC(=O)NCc1ccc(-n2cncn2)cc1 (centres undefined),-8.14
17,Cn1cc(Br)c(=O)c(NS(=O)(=O)c2ccccc2F)c1,-2.62
18,Cc1nnc2n1CCN(c1nn3cc(C(C)(C)C)nc3s1)C2,-0.903
19,CCN(C(=O)COc1nc(C(C)(C)C)no1)C1CC1,3.2
20,COc1ccc2cccc(CC(=O)NCc3n[nH]c(=O)[nH]3)c2c1,-3.22
21,O=C(NCCCO)Nc1cccc(C[S+]([O-])Cc2ccccc2)c1 (centres undefined),-1.06
22,NC(=O)Cn1ccc(NC(=O)C2(c3cccc(Cl)c3)CC2)n1,0.217

row,Compound,cytotoxicity at 10 µM [%]
1,CCOc1ccccc1CNC(=O)N(CC)C(C)c1cccnc1 (centres undefined),-3.64
2,O=C(Nc1cc(Cl)ccc1Cl)NC1CCN(C2CCOC2)CC1 (centres undefined),6.8
3,COC(=O)N1CCCC(C(=O)Nc2nc(C)c(SC)s2)C1 (centres undefined),11.1
4,CSC(C)C(=O)N1CCN(CCO)CC1 (centres undefined),-6.69
5,COC(=O)C(C)(C)S(=O)(=O)c1ccc(Br)cc1,5.25
6,COCCCOC1CN(C(=O)c2[nH]nc3c2CCCC3)C1,8.11
7,CC(=O)c1cc(C(=O)NC2(c3ccc(Br)cc3)CC2)n(C)c1,5.78
8,Cc1cc(C)c(CNc2cnc3ccccc3n2)c(=O)[nH]1,41.8
9,CC(Cn1ccnc1)NS(=O)(=O)Cc1ccc(F)cc1 (centres undefined),5.36
10,CN(CCn1cccn1)S(=O)(=O)c1ccc(C#N)cc1,-4.81
11,COc1cccc(OCc2nnc3n2N=C(C(C)(C)C)CS3)c1,4.4
12,CC(Cn1cccn1)NCc1csc(-c2ccc(F)cc2)n1 (centres undefined),-67.9
13,COc1ccccc1OCC(=O)Nc1ncccc1Cl,-3.61
14,Cn1nc2c(cc1=O)CN(CCc1nc3ccccc3c(=O)[nH]1)CC2,-10.9
15,O=C(CCN1CCC(C(=O)c2cc(F)ccc2F)CC1)NC1CC1,-7.74
16,Cc1nnc2n1CCN(C(=O)c1cn(-c3ccccc3Cl)nn1)C2,-4.55
17,Cc1nnc([C@@]23CCO[C@@H]2CCN(S(=O)(=O)c2cccnc2)C3)o1,-103
18,O=C(c1ccncc1)N1CCc2c(COCC3CC3)cncc2C1,-78.7
19,Cn1cc(-c2cnc(N3CCOCC3)nc2)cc1C(=O)NC1CC1,-80.4
20,CCC(CC)NC(=O)c1ccc2nnc(C3CCN(S(C)(=O)=O)C3)n2c1 (centres undefined),3.25
21,CCCC1C=CCN1C(=O)c1cc(COc2ccccc2)[nH]n1 (centres undefined),9.8
22,CN(C)C(C(=O)NCC(F)(F)F)c1cccc(F)c1 (centres undefined),-2.49

row,Compound,cytotoxicity at 10 µM [%]
1,CC(C)N1CC(C(=O)N2CCN(CCn3cccc3)CC2)CC1=O (centres undefined),-4.97
2,CCc1nc(N2CCCC(CO)(CCOC)C2)ncc1C (centres undefined),4.93
3,O=C(CCc1cc2n(n1)CCN(CCCn1cccc1)C2)N1CCCC1,-15.4
4,O=C(CCc1cc(Cl)no1)N1CCN(CCn2cncn2)CC1,-1.84
5,Cc1nc2c(c(=O)[nH]1)CN(C(=O)CC[C@@H]1CCCN3CCCC[C@H]13)C2,17
6,O=C(Cn1cccn1)N1CCc2[nH]nc(-c3ccc4c(c3)OCO4)c2C1,-153
7,O=C(COc1cccc(F)c1)N1C[C@@H](CN2CCCC2)C[C@H](CO)C1,3.94
8,COCCC1(CO)CCCN(C(=O)CCC(F)(F)F)C1 (centres undefined),-2.86
9,O=C(O)c1ccc(CNC(=O)C2CCN(Cc3ccco3)CC2)s1,-0.861
10,C=C(C)COc1ccc(C(=O)N(C)C(C)c2ccon2)cc1 (centres undefined),4.18
11,Cn1cc(CN2CC[C@@H]3[C@@H](CCC(=O)N3CCc3ccccc3)C2)cn1,-1.45
12,Cn1cc(-c2ccnc(NCC3CCN(Cc4ccccc4)C3)n2)cn1 (centres undefined),-130
13,COCC(NC1CCN(CC(C)C)CC1)c1ccnn1C (centres undefined),4.22
14,Cc1ccc(C(C(=O)O)N2CCCN(Cc3ccccn3)CC2)c(F)c1 (centres undefined),-1.62
15,CN1CCCC2(CCN(S(=O)(=O)c3ccc(-c4cnco4)s3)C2)C1=O (centres undefined),5.84
16,COc1ccc(F)c(F)c1C(=O)N1C[C@@H](CN(C)CCO)[C@@H](CO)C1,-1.02
17,CN(C)CCC1CCCCN1Cc1cnn(C)c1C1CC1 (centres undefined),2.84
18,Cc1ccc(C)c2c(O)cc(CN3CCNC(=O)C3C)nc12 (centres undefined),-1.66
19,COc1ccc(NC(=O)Cn2nc(C)c(C)cc2=O)cc1Cl,-6.47
20,COc1ccc(NC(=O)Cn2nc(C)c(C)cc2=O)cc1,4.2
21,CS(=O)(=O)N1CCC(Oc2ccc(C(=O)NC3CCOC3)cc2Cl)CC1 (centres undefined),-4.88
22,Cc1nnc(CNCC2(O)CCCN(Cc3ccc(F)c(F)c3)C2=O)[nH]1 (centres undefined),-6.79

row,Compound,cytotoxicity at 10 µM [%]
1,COc1ccc(CC2(C(=O)O)CCN(c3nc(C)ncc3C)CC2)cc1,-21.8
2,CN1CCN(Cc2nc3ccccc3[nH]2)[C@H]2CS(=O)(=O)C[C@H]21,20.5
3,O=C1OC2(CCN(C3CCCOC3)CC2)CN1CCc1ccccc1 (centres undefined),-17.5
4,Cc1ccc(C#N)c(N2CCC(c3nccn3CCN(C)C)CC2)n1,-5.47
5,CCn1ccnc1CN1CCCN(C(=O)c2csc(C)n2)CC1,-2.84
6,CC(C)C(C)(C#N)NC(=O)CN1CCC(c2ccnn2CCO)CC1 (centres undefined),-4.95
7,CCOc1ccnc(N2CCN(C(=O)c3cc[nH]n3)CC2)n1,8.82
8,Cc1cc(CN2CCN(CC(O)c3ccc4c(c3)OCO4)CC2)no1 (centres undefined),-7.82
9,CCOCC(O)CN1CCN(C(=O)c2cc(F)ccc2C)CC1 (centres undefined),-6.69
10,COc1cccc(CNC(=O)N2CCN(Cc3cc(C)on3)CC2)c1,-1.58
11,CCc1noc(C(C)N2CCC(C(=O)Nc3cnn(CC)c3)CC2)n1 (centres undefined),2.21
12,CN1CCc2c(C#N)c(NCC3CCCO3)n3cnnc3c2C1 (centres undefined),4.48
13,CC1CCN(CC(=O)NC2CCN(C(C)c3ccccc3)CC2)CC1 (centres undefined),-6.36
14,CNC(=O)C1(N2CCC[C@H]2C(=O)NC2CCCCC2)CCOCC1,-1.25
15,Cc1cc(C[C@@H]2CCC[C@H]2NCc2cc(F)ccc2F)on1,-5.72
16,c1ccc(CN2CC[C@@H]3O[C@@H](COCCN4CCCC4)CC[C@@H]32)nc1,-80.6
17,Cc1ccc(CN2C[C@@H]3COC[C@H](NS(C)(=O)=O)[C@@H]3C2)s1,0.354
18,CC(=O)N1[C@H](Cn2cncn2)C[C@@H]2CN(CC3CC3)CC[C@@H]21,-3.64
19,CCCC(=O)N1CC[C@@H]2[C@H](CC1)N(Cc1cccnc1)CCS2(=O)=O,-8.63
20,N#Cc1cccc(CN2CCC3(CC2)CC(c2ccncc2)C(=O)N3)c1 (centres undefined),3.44
21,O=C([C@H]1COC[C@H]2CN(C3CCOCC3)C[C@H]21)N1CCCO1,-4.68
